Consider 8 compounds from ChEMBL document CHEMBL1128464, “Synthesis and antiproliferative and antiviral activity of 2'-deoxy-2'-fluoroarabinofuranosyl analogs of the nucleoside antibiotics toyocamycin and sangivamycin” (J Med Chem, 1995).

Molecules are shown by their SMILES. Values joined by “and” are separate entries in the source; they are usually repeats but may differ in a detail not shown here. Equal values may be shown once.

By IC50 is commonly meant the concentration that inhibits the measured activity by half. One may read the IC90 as the concentration needed for an effect of 90%.

The test system of assay [1] is CCRF-CEM. The assay is described as follows: Visual cytotoxicity scored on CEM cells at time of RT assay. The following applies: Homo sapiens.
Assay [2] concerns HFF. The assay is described as follows: Visual cytotoxicity scored on HFF cells at time of HCMV plaque enumeration. The class given is functional, cell-based. The settings on record: Homo sapiens. Put shortly:
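Stationary HFF cells, uninfected cells in HCMV plaque assay plates scored by microscopic inspection at plaque enumeration (7–10 days); IC50.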

Assay [3] deals with Human betaherpesvirus 5. Nature of the assay: antiviral activity in Human cytomegalovirus by plaque assay given as yield. It counts as functional.
Assay [4] concerns L1210. The assay is described as follows: Antiproliferative activity in L1210 Murine Leukemia in vitro expressed as Growth rate in the presence of compound. The class given is functional, Mus musculus. The arrangement: concentration or dose not given beside the values.
Assay [5] relates to L1210. The assay is described as follows: antiproliferative activity in L1210 Murine Leukemia in vitro expressed as concentration required to decrease growth rate to 50% of control. The following applies: Mus musculus. The class given is functional, cell-based. In short, it runs like this: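 L1210 cells in static suspension, Fischer's medium with 10% heat-inactivated horse serum; cell counts at 0, 48, 96 h over a concentration series; IC50 is the concentration lowering growth rate (treated doublings as % of control) to 50% of control.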

A further assay relates to KB. Nature of the assay: cell growth inhibition was determined in KB cells in quadruplicate assays. The settings on record: Homo sapiens. It counts as functional, cell-based.
For assay [6], the system named is Human alphaherpesvirus 1. Nature of the assay: Antiviral activity in Herpes simplex virus-1 assayed by ELISA in quadruplicate wells. The class given is functional, organism-based. A general note: In an ELISA, binding on a coated surface is turned into a signal by an enzyme label.
In assay [7] the test system is Human betaherpesvirus 5. Nature of the assay: antiviral activity in Human cytomegalovirus by plaque assay (HCMV). It counts as functional, organism-based.
Assay [8] relates to CCRF-CEM. Nature of the assay: cytotoxicity in CEM-SS cells by visual inspection. The class given is functional, cell-based. The following applies: Homo sapiens.
The subject of assay [9] is HFF. The assay is described as follows: Cytotoxicity in human foreskin fibroblast (HFF) stationary by MTT assay. It counts as functional, cell-based. Put shortly: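 MTT assay on stationary HFF cells; drug in half-log10 dilutions; incubated one to three population doublings in 5% CO2; viable cells read at 570 nm; % inhibition vs control; IC50 from regression; duplicate assays.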

The test system of assay [10] is HFF. The assay is described as follows: Cytotoxicity in human foreskin fibroblast (HFF) stationary cells as neutral red uptake. It counts as functional, cell-based.
For a further assay, the system named is Human alphaherpesvirus 3. Nature of the assay: antiviral activity as 50% inhibitory concentration against VZV. The class given is functional, organism-based. Put shortly: (§1)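 Plaque reduction in HFF monolayers; HSV-1 E-377, HSV-2 MS or VZV Ellen, 20–50 PFU, 1 h adsorption at 37 °C; serial 5-fold drug dilutions in agarose overlay (extra overlay days 3 and 6 for VZV); neutral red staining at 3 days (HSV) or 10 days (VZV); plaques counted; duplicate assays.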

The test system of another assay is Human alphaherpesvirus 2. Nature of the assay: Antiviral activity as 50% inhibitory concentration against HSV-2. The class given is functional, organism-based. In short, it runs like this:
as §1

Assay [11] has as its system Human alphaherpesvirus 1. Nature of the assay: Antiviral activity as 50% inhibitory concentration against HSV-1. It counts as functional, organism-based. Put shortly:
as §1

Assay [12] concerns CCRF-CEM. Nature of the assay: cytotoxicity in CEM-SS cells by [3H]Thd uptake. It counts as functional, cell-based. The settings on record: Homo sapiens. Put shortly: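 [3H]dThd incorporation into acid-precipitable DNA of CEM-SS cells; IC50 from regression of % inhibition on log concentration; triplicate assays.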

As for `N#Cc1c(Br)n([C@H]2O[C@H](CO)[C@@H](O)[C@@H]2F)c2ncnc(N)c12`, the IC50 in the assay on CCRF-CEM [1] is above 100 µM; in the assay with HFF [2], 55 µM; with L1210 [5], 90 µM; in the assay with KB, above 150 µM; with Human alphaherpesvirus 1 [6], above 100 µM; with Human betaherpesvirus 5 [7], 3.2 µM. For the same compound, the concentration for an effect of 90% (IC90) with Human betaherpesvirus 5 [3] is above 100 µM. In addition, the Growth rate in the assay on L1210 [4] was 45%.
`N#Cc1c(Br)n([C@@H]2O[C@H](CO)[C@@H](O)[C@@H]2F)c2ncnc(N)c12`: the concentration for half-maximal inhibition (IC50) in the assay on CCRF-CEM [1] is 33 µM; with HFF [2] it was 21 µM; in the assay with L1210 [5] it was 66 µM; with KB, 144 µM; with Human alphaherpesvirus 1 [6], above 100 µM; in the assay on Human betaherpesvirus 5 [7] it was 12 µM. In the assay on Human betaherpesvirus 5 [3], this compound returned a concentration for an effect of 90% (IC90) of 7 µM. Further, in the assay on L1210 [4], the Growth rate is 21%.
As to `N#Cc1cn([C@H]2O[C@H](CO)[C@@H](O)[C@@H]2F)c2ncnc(N)c12`, the IC50 was above 100 µM in the assay on CCRF-CEM [1]; 100 µM with HFF [2]; above 100 µM with KB; 46 µM in the assay with Human alphaherpesvirus 1 [6]; 16 µM in the assay on Human betaherpesvirus 5 [7]. The IC90 in the assay with Human betaherpesvirus 5 [3] was 100 µM. The Growth rate in the assay on L1210 [4] was 98%.
In the case of `NC(=O)c1cn([C@@H]2O[C@H](CO)[C@@H](O)[C@@H]2F)c2ncnc(N)c12`, the IC50 is 0.4 µM with CCRF-CEM [8]; 0.4 µM in the assay with CCRF-CEM [1]; 5.5 µM with HFF [2]; 0.13 µM in the assay with HFF [9] (Homo sapiens, HFF); 0.16 µM in the assay with HFF [9] (hff); 6.7 µM in the assay with HFF [10]. The IC50 with L1210 [5] amounted to 3.2 µM; with Human alphaherpesvirus 3, 0.003 µM; in the assay on KB, 1.9 µM; in the assay on Human alphaherpesvirus 2, 0.03 µM; with Human alphaherpesvirus 1 [6], 0.47 µM; with Human betaherpesvirus 5 [7], 0.025 µM. Besides, the half-inhibitory concentration (IC50) was 0.03 µM and 0.0037 µM in the assay on Human alphaherpesvirus 1 [11]; 0.193 µM in the assay with CCRF-CEM [12]. In addition, the IC90 in the assay with Human betaherpesvirus 5 [3] was 0.075 µM. In the assay with L1210 [4], the Growth rate is 9%.
Take `NC(=S)c1cn([C@@H]2O[C@H](CO)[C@@H](O)[C@@H]2F)c2ncnc(N)c12`: the IC50 with CCRF-CEM [1] is 2 µM; in the assay with HFF [2] it was 3.1 µM; in the assay on L1210 [5] it was 5 µM; with KB, 3 µM; in the assay on Human alphaherpesvirus 1 [6], 8.7 µM; in the assay with Human betaherpesvirus 5 [7], 0.22 µM. In addition, the 90% effect concentration (IC90) in the assay with Human betaherpesvirus 5 [3] amounted to 1.5 µM. The Growth rate with L1210 [4] was 5%.
As for `N#Cc1cn([C@@H]2O[C@H](CO)[C@@H](O)[C@@H]2F)c2ncnc(N)c12`, the IC50 came out at 33 µM in the assay on CCRF-CEM [1]; 6.8 µM in the assay with HFF [2]; 39 µM in the assay with L1210 [5]; 8.8 µM in the assay on KB; 6.5 µM in the assay with Human alphaherpesvirus 1 [6]; 1 µM in the assay with Human betaherpesvirus 5 [7]. The compound also registered a concentration for an effect of 90% (IC90) with Human betaherpesvirus 5 [3] of 1.1 µM. Also, in the assay with L1210 [4], the Growth rate is 11%.
As for `Nc1nc2c(ncn2COC(CO)CO)c(=O)[nH]1` [GANCICLOVIR], the 50% inhibitory concentration (IC50) in the assay with HFF [2] and in the assay on KB was above 100 µM throughout. In addition, the 90% effect level with Human betaherpesvirus 5 [3] (IC90) was put at 1.6 µM.
`Cc1cn([C@H]2C[C@H](N=[N+]=[N-])[C@@H](CO)O2)c(=O)[nH]c1=O` [ZIDOVUDINE]: the IC50 in the assay with HFF [2] is above 100 µM.
